NF-kB neuron act: raises NF-kB expression in human neuronal cells. fold change at 12.5 µM. NF-kB reporter expression; active compounds read high. 190,000 tested, 1.6% active; in the data active = fold change above about 3.3
STAT3 act-1: increases IL-6 driven STAT3 reporter signal; U3A cells, IL-6 STAT3-luciferase reporter, luminescence; 100% = signal with IL-6 EC80 alone; activation (% of control), % at 5.6 µM; 190,000 tested, 0.91% active; AID 871;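 active = activation above the screen-wide mean of compound activation plus 3 SD, cut at about 130% in these data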;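 also: 0% = background luminescence of wells with medium and substrate only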
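System – human U3A cells carrying STAT3-luciferase construct · Probe or stimulus – Interleukin-6, 33 ng/mL · Schedule – compound 1 h, then IL-6 6 h at 37 °C · Signal – luminescence from STAT3-driven luciferase reporter · Evaluation – percent of IL-6-only median luminescence · Benchmarks – IL-6-only high control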
APP 5'UTR act: activates APP 5'UTR luciferase reporter. SH-SY5Y APP 5'UTR luciferase reporter, luminescence; zero percent = DMSO vehicle wells. 190,000 tested, 1% active. activation, % at 2 µM;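 active = activation above a set limit, based on mean plus 3 SD of controls, cut at about 140% in these data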
STAT1 act-1: activators of IFN-gamma induced STAT1 signaling. NIH 3T3 STAT1-luciferase reporter, luminescence; 100% = IFN-gamma alone, no compound. activation (% of control), % at 5.5 µM. 200,000 tested, 2.6% active;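 active = activation above the screen-wide mean activation plus 3 SD, cut at about 130% in these data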;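 also: raw ratio to IFN-gamma control signal so 100% means no change and 0% no light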
STAT3 blocker: STAT3 signaling inhibition; inhibition, % at 5.5 µM; 190,000 tested, 0.89% active; AID 862; U3A cells, IL-6 STAT3-luciferase reporter, luminescence; host cell line lacks STAT1;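 active = inhibition above the mean inhibition across all screened compounds plus 3 SD, cut at about 44% in these data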;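 also: 0% = DMSO only wells and 100% = 100 µM nifuroxazide control wells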
STAT1 inh-1: STAT1 signaling inhibition; NIH 3T3 STAT1-luciferase reporter, IFN-gamma, luminescence; inhibition, % at 5.5 µM; 200,000 tested, 0.35% active; AID 920;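 active = inhibition above a set limit, the mean inhibition across all tested compounds plus 3 SD, cut at about 34% in these data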;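 also: 0% = IFN-gamma with DMSO and 100% = IFN-gamma with 300 µM nifuroxazide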
STAT3 act-2: STAT3 activation, confirmation assay. shares compounds with STAT3 act-1. U3A STAT3-luciferase reporter, IL-6 potentiation, luminescence; U3A cells lack STAT1; 100 means same as IL-6 alone. potentiation (% of control), % at 5.7 µM. 1,200 tested, 64% active;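 active = percent activation of the STAT3 luciferase reporter above a set limit taken from the earlier primary screen, cut at about 130% in these data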;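 also: 0% = background signal of medium plus substrate and 100% = median of IL-6 with DMSO wells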
NFkB act STAT3ct: activates NF-kappaB, counter-screen to STAT3 activators | shares compounds with STAT3 act-1 | human cells, NF-kappaB reporter activation | activation (% of control), % at 5.7 µM | 1,200 tested, 11% active; in the data active = activation above about 120%;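 also: reporter induced by TNF-alpha stimulation; 100% = median of stimulated DMSO wells and 0% = no signal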
STAT1 act-2: counter-screen for STAT3 activators: STAT1 activation. activation (% of control), % at 5.7 µM. NIH 3T3 STAT1-luciferase reporter, IFN-gamma, luminescence. shares compounds with STAT3 act-1. AID 1318. 1,200 tested, 13% active;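 active = activation above the solvent-only control well mean plus 3 SD, set per screening run, cut at about 120% in these data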;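 also: 100% = IFN-gamma with DMSO median signal so 100% means no change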
STAT1 inh-2: STAT1 inhibition, confirmation assay. shares compounds with STAT1 inh-1. AID 1263. inhibition, % at 5.5 µM. 200 tested, 55% active. NIH 3T3 STAT1-luciferase reporter, IFN-gamma, luminescence;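 active = triplicate mean inhibition exceeding the hit cutoff computed for the primary STAT1 screen, cut at about 35% in these data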;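 also: 0% = DMSO with IFN-gamma and 100% = 300 µM nifuroxazide with IFN-gamma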
NFkB inh: counter-screen for STAT1 inhibitors: NF-kappaB inhibition. shares compounds with STAT1 inh-1. HEK293T NF-kB luciferase reporter, TNF-alpha induced, luminescence. inhibition, % at 5.7 µM. 200 tested, 30% active;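 active = inhibition above the mean of solvent-only control wells plus 3 SD of those wells, cut at about 15% in these data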;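 also: 0% = DMSO with TNF-alpha and 100% = MG-132 control with TNF-alpha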
STAT3 inh 2: inhibits STAT3, counter-screen to STAT1 inhibitors | AID 1310 | shares compounds with STAT1 inh-1 | inhibition, % at 5.7 µM | U3A cells, IL-6 STAT3 luciferase reporter, luminescence; cells lacking STAT1 | 200 tested, 20% active;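 active = inhibition above the mean of solvent-only control wells plus 3 SD, set per campaign, cut at about 25% in these data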;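 also: 0% = IL-6 plus DMSO and 100% = IL-6 plus nifuroxazide control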
* = called active by the depositor; · = no result shown. In the library only some 5.1% were active in any assay of this set; here they are far more common.

SMILES	NF-kB neuron act	STAT3 act-1	APP 5'UTR act	STAT1 act-1	STAT3 blocker	STAT1 inh-1	STAT1 inh-2	NFkB inh	STAT3 inh 2	others
CCOC(=O)N1CCC(NC(=O)c2cc3c(-c4ccc(Cl)cc4)nn(C)c3s2)CC1	0.82	151.2*	12.0	89.2	-55.9	12.1	·	·	·	STAT3 act-2=124.4;NFkB act STAT3ct=95.7;STAT1 act-2=90.4
CCC(/C=C1\Sc2ccc(OC)cc2N1CC)=C\c1sc2ccc(OC)cc2[n+]1CCCS(=O)(=O)[O-]	0.33	74.0	-4.4	62.2	34.7	40.8*	30.4	-6.3	8.1
CCOC(=O)C1=NN(c2ccccc2)C(c2ccccc2)CC1=O (stereo unspecified)	1.19	138.3*	-20.1	105.5	-44.4	-4.6	·	·	·	STAT3 act-2=113.5;NFkB act STAT3ct=99.7;STAT1 act-2=97.8
CC(=O)N1CC23C=CC(CC2CC12CCCCCC2)O3 (stereo unspecified)	0.87	94.9	5.6	93.0	9.6	6.4	·	·	·
Fc1ccc(-n2nnc(-c3cnc4ccccc4c3)n2)cc1	2.17	·	98.4	23.7	·	83.0*	20.9	75.9*	77.7*
CC(C)CC(NC(=O)OC(C)(C)C)c1cn([C@@H](Cc2ccc(O)cc2)C(=O)N2CCN(C(=O)OC(C)(C)C)CC2)nn1 (stereo partly specified)	0.69	·	19.2	97.3	·	4.4	·	·	·
COc1ccccc1C1c2[nH]c3ccccc3c2CCN1Cc1cnc(C)s1 (stereo unspecified)	0.89	146.1*	1.8	48.8	-45.5	54.5*	32.1	5.8	-53.5	STAT3 act-2=176.3*;NFkB act STAT3ct=105.7;STAT1 act-2=94.8
O=C(O)c1ccccc1C(=O)Nc1ccc(Oc2cccc3ccccc23)cc1	1.06	81.0	-58.7	41.6	29.1	62.6*	17.7	22.8*	-12.8
O=C(CSc1nc2ccccc2c(=O)n1Cc1ccco1)N1CCCC1	0.77	98.3	17.4	65.8	4.3	36.8*	19.1	9.9	9.6
C#CCn1cc(C=C2C(=O)c3ccccc3C2=O)c2ccccc21	0.95	123.9	-3.1	97.5	-27.6	2.8	·	·	·
Cc1cccc(NC(=O)C2=C(O)c3ccccc3N(C)S2(=O)=O)c1	1.07	155.0*	·	99.1	-60.4	1.0	·	·	·	STAT3 act-2=95.0;NFkB act STAT3ct=108.8;STAT1 act-2=99.0
Cc1ccc(-n2nnc(-c3nccs3)n2)cc1	2.53	·	117.9	23.9	·	82.7*	48.6*	76.3*	84.8*
O=c1c(Cl)c(Cl)cnn1Cc1nnc(-c2ccccc2Br)o1	0.19	106.8	-94.2	94.0	1.4	4.5	·	·	·
Cc1cc(O)ccc1N1C(=O)c2cccc3cc([N+](=O)[O-])cc(c23)C1=O	1.4	87.0	6.0	55.9	16.8	46.4*	30.2	0.0	9.4
Cc1ccc(C(=O)/C=C/c2ccc3c(c2)OCO3)o1	1.8	94.0	20.9	104.8	10.2	-5.4	·	·	·
Cc1nc2ncccn2c1-c1csc(Nc2ccc(O)cc2)n1	2.75	77.3	-12.8	57.1	30.3	45.1*	42.5*	8.7	32.4*
CCn1c(SCC(=O)N/N=C/C=C\c2ccccc2[N+](=O)[O-])nnc1-c1ccccc1	0.78	142.3*	-1.1	92.1	-38.2	8.8	·	·	·	STAT3 act-2=150.5*;NFkB act STAT3ct=116.8;STAT1 act-2=109.5
CC(C)NC(=O)c1cc(-c2ccco2)on1	1.53	102.9	34.9	116.6	-0.7	-18.3	·	·	·
CCOc1ccc(-c2nnc(Nc3ccc(OC)c(C(=O)N4CCCCC4)c3)c3ccccc23)cc1	0.63	96.6	-6.5	103.4	-1.0	-3.8	·	·	·
Cc1ccc2[nH]c3c(N4CCN(Cc5ccccc5)CC4)ncnc3c2c1	0.31	79.1	9.0	67.0	30.5	36.3*	40.0*	8.9	16.1
O=S1(=O)CCN(OCc2ccc(Cl)cc2)CC1	1.15	95.9	-12.4	101.8	7.1	-3.5	·	·	·
Cn1nc(-c2ccc(Cl)cc2)c2cc(C(=O)N3CCOCC3)sc21	0.58	121.8	8.0	102.2	-16.6	-2.5	·	·	·
CCOC(=O)C(=CNc1cc(C)nn1-c1ccc(Cl)cc1)C(=O)OCC	0.64	104.0	0.8	45.6	2.4	58.9*	55.4*	16.9*	0.7
COc1ccc(Nc2nccc(N(C)C)c2C#N)cc1	1.38	96.0	-6.9	98.3	8.9	0.2	·	·	·
Cc1cccc(C2c3[nH]c4ccccc4c3CCN2Cc2cnn(-c3ccc(F)cc3)c2)n1 (stereo unspecified)	1.03	149.6*	3.9	101.4	-49.5	-1.6	·	·	·	STAT3 act-2=152.2*;NFkB act STAT3ct=102.2;STAT1 act-2=95.0
SMILES	NF-kB neuron act	STAT3 act-1	APP 5'UTR act	STAT1 act-1	STAT3 blocker	STAT1 inh-1	STAT1 inh-2	NFkB inh	STAT3 inh 2	others
COc1ccccc1NC(=O)Nc1cc(NC(=O)Nc2ccccc2OC)c(C)nc1C	1.4	105.8	1.4	99.8	-4.4	0.2	·	·	·
COCCCNC(=O)c1cc2c(-c3ccc(Cl)cc3)nn(C)c2s1	0.77	151.0*	-3.5	99.8	-50.3	0.3	·	·	·	STAT3 act-2=143.2*;NFkB act STAT3ct=104.6;STAT1 act-2=95.5
COc1cc(NC(=S)N2CCCC(CO)C2)c(OC)cc1Cl (stereo unspecified)	1.39	92.8	16.6	90.3	12.0	11.0	·	·	·
CCC(=O)N1c2ccccc2NC2=C(C(=O)CC(c3ccco3)C2)C1c1ccco1 (stereo unspecified)	1.15	109.6	5.0	95.4	-7.1	6.3	·	·	·
Brc1ccccc1OCCOc1cccc2cccnc12	1.45	97.8	0.3	119.2	3.5	-21.4	·	·	·
Cc1cc(/C=N/n2cnnc2)c(O)c([N+](=O)[O-])c1	1.19	138.5*	3.5	100.3	-42.6	-0.3	·	·	·	STAT3 act-2=149.3*;NFkB act STAT3ct=98.5;STAT1 act-2=95.2
CCN(CC)C(=O)C(=O)c1ccn(-c2c(C)csc2C(=O)OC)c1	1.15	89.1	-14.9	97.1	20.6	3.4	·	·	·
CCn1c(C(C)NC(=O)c2cccc(C)c2)n[nH]c1=S (stereo unspecified)	1.13	98.2	18.6	99.7	4.4	0.9	·	·	·
Cn1c(NC2CCCCC2)c(N=O)c(=O)n(C)c1=O	1.37	94.2	-13.4	104.0	17.4	-5.1	·	·	·
COc1cccc(/C=N/Nc2nn3cnnc3c3ccccc23)c1	0.5	78.2	-7.9	91.0	31.6	9.8	·	·	·
CN(CCC1CCCCO1)C(=O)CCc1nnc(CCCCc2ccccc2)o1 (stereo unspecified)	1.65	99.4	20.7	96.4	6.5	3.7	·	·	·

Source: PubChem BioAssay (several laboratories)
